Measured values published in ChEMBL document CHEMBL1255247, “Induction of L1 and L2 beta-lactamases of Stenotrophomonas maltophilia” (2008).
In brackets after ≈: the same amount, converted by molar mass. Activity calls are given as the source filed them. The rule behind the calls is not given here.

Columns and labels:
[1] = tested on: Stenotrophomonas maltophilia; assay: Antibacterial activity against Stenotrophomonas maltophilia isolate KJ deficient in L1 beta lactamase gene by Etest; assay type: functional
[2] = tested on: Stenotrophomonas maltophilia; assay: Antibacterial activity against Stenotrophomonas maltophilia isolate KJ deficient in L2 beta lactamase gene by Etest; assay type: functional
[3] = tested on: Stenotrophomonas maltophilia; assay: Antibacterial activity against Stenotrophomonas maltophilia isolate KJ by Etest; assay type: functional
[4] = tested on: Stenotrophomonas maltophilia; assay: Ratio of induction of xylE gene expression in Stenotrophomonas maltophilia isolate KJ deficient in L1 beta lactamase gene to induction of xylE gene expression in Stenotrophomonas maltophilia isolate KJ deficient in L2 beta lactamase gene assessed as catechol 2,3-dioxygenase activity at 50 ug/ml; assay type: functional
[5] = tested on: Stenotrophomonas maltophilia; assay: Antibacterial activity against Stenotrophomonas maltophilia isolate KJ deficient in L1 beta lactamase gene at 50 ug/ml; assay type: functional, organism-based
[6] = tested on: Stenotrophomonas maltophilia; assay: Antibacterial activity against Stenotrophomonas maltophilia isolate KJ deficient in L2 beta lactamase gene at 50 ug/ml; assay type: functional, organism-based
[7] = tested on: Stenotrophomonas maltophilia; assay: Ratio of induction of xylE gene expression in Stenotrophomonas maltophilia isolate KJ deficient in L1 beta lactamase gene to induction of xylE gene expression in Stenotrophomonas maltophilia isolate KJ deficient in L2 beta lactamase gene assessed as catechol 2,3-dioxygenase activity at 16 ug/ml; assay type: functional
[8] = tested on: Stenotrophomonas maltophilia; assay: Antibacterial activity against Stenotrophomonas maltophilia isolate KJ deficient in L1 beta lactamase gene at 16 ug/ml; assay type: functional, organism-based
[9] = tested on: Stenotrophomonas maltophilia; assay: Induction of xylE gene expression in Stenotrophomonas maltophilia isolate KJ deficient in L1 beta lactamase gene assessed maximum catechol 2,3-dioxygenase activity at 50 ug/ml after 3 hrs; assay type: functional, organism-based
Summary of the method: (§1)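 xylE (catechol 2,3-dioxygenase) reporter induction in the L1 or L2 knockout of strain KJ. Overnight cultures were diluted to OD450 0.15 and grown 0.5 h at 37°C, then exposed to β-lactam inducer (default 50 μg/ml, 2.5 h). C23O activity was read in intact cells with OD450. 1 U = 1 nmol substrate/min; specific activity is U per A450 unit. Each experiment was run ≥3 times.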

[10] = tested on: Stenotrophomonas maltophilia; assay: Induction of xylE gene expression in Stenotrophomonas maltophilia isolate KJ deficient in L1 beta lactamase gene assessed maximum catechol 2,3-dioxygenase activity at 1 ug/ml; assay type: functional, organism-based; summary of the method: as §1
[11] = tested on: Stenotrophomonas maltophilia; assay: Induction of xylE gene expression in Stenotrophomonas maltophilia isolate KJ deficient in L2 beta lactamase gene assessed maximum catechol 2,3-dioxygenase activity at 50 ug/ml after 2.5 hrs; assay type: functional, organism-based; summary of the method: as §1
[12] = tested on: Stenotrophomonas maltophilia; assay: Induction of xylE gene expression in Stenotrophomonas maltophilia isolate KJ deficient in L2 beta lactamase gene assessed maximum catechol 2,3-dioxygenase activity at 1 ug/ml; assay type: functional, organism-based; summary of the method: as §1
[13] = tested on: Stenotrophomonas maltophilia; assay: Ratio of induction of xylE gene expression in Stenotrophomonas maltophilia isolate KJ deficient in L1 beta lactamase gene to induction of xylE gene expression in Stenotrophomonas maltophilia isolate KJ deficient in L2 beta lactamase gene assessed as catechol 2,3-dioxygenase activity at 8 ug/ml; assay type: functional
Summary of the method: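 xylE reporter (C23O) assay in L1- or L2-knockout mutants of strain KJ. Overnight cultures diluted to OD450 0.15 and grown 0.5 h at 37°C, then exposed to β-lactam inducer, by default for 2.5 h. C23O activity measured in intact cells with OD450 recorded. Specific activity is nmol substrate converted/min per A450 unit. At least three repeats.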

[14] = tested on: Stenotrophomonas maltophilia; assay: Antibacterial activity against Stenotrophomonas maltophilia isolate KJ deficient in L2 beta lactamase gene at 8 ug/ml; assay type: functional, organism-based

SMILES: C[C@@H](O)[C@H]1C(=O)N2C(C(=O)O)=C(SCCNC=N)C[C@H]12 [IMIPENEM ANHYDROUS]
- MIC [1]: 8 µg/mL (≈ 26.7 µM)
- MIC [2]: > 32 µg/mL
- MIC [3]: > 32 µg/mL

SMILES: CO[C@@]1(NC(=O)Cc2cccs2)C(=O)N2C(C(=O)O)=C(COC(N)=O)CS[C@@H]21 [CEFOXITIN]
- MIC [1]: 128 µg/mL (≈ 299 µM)
- Ratio [4]: 0.2
- MIC [2]: 1020 µg/mL (≈ 2400 µM)
- Activity [5]: inactive
- Activity [6]: inactive
- MIC [3]: 1020 µg/mL (≈ 2400 µM)

SMILES: C[C@@H](O)[C@H]1C(=O)N2C(C(=O)O)=C(S[C@@H]3CN[C@H](C(=O)N(C)C)C3)[C@H](C)[C@H]12 [MEROPENEM]
- MIC [1]: 0.5 µg/mL (≈ 1.3 µM)
- MIC [2]: > 32 µg/mL
- MIC [3]: > 32 µg/mL

SMILES: CCN1CCN(C(=O)N[C@@H](C(=O)N[C@@H]2C(=O)N3C(C(=O)O)=C(CSc4nnnn4C)CS[C@H]23)c2ccc(O)cc2)C(=O)C1=O [CEFOPERAZONE]
- MIC [1]: 32 µg/mL (≈ 49.6 µM)
- MIC [2]: 64 µg/mL (≈ 99.1 µM)
- Ratio [7]: 1.4
- MIC [3]: 128 µg/mL (≈ 198 µM)
- Activity [8]: Active

SMILES: CO/N=C(\C(=O)N[C@@H]1C(=O)N2C(C(=O)O)=C(COC(N)=O)CS[C@H]12)c1ccco1 [CEFUROXIME]
- MIC [1]: 1020 µg/mL (≈ 2410 µM)
- Ratio [4]: 2.4
- MIC [2]: 1020 µg/mL (≈ 2410 µM)
- Activity [9]: Active
- Activity [5]: inactive
- Activity [6]: inactive
- MIC [3]: 2050 µg/mL (≈ 4830 µM)
- Activity [10]: Active
- Activity [11]: Active
- Activity [12]: Active

SMILES: CC1(C)S[C@@H]2[C@H](NC(=O)[C@H](N)c3ccccc3)C(=O)N2[C@H]1C(=O)O [AMPICILLIN]
- MIC [1]: > 2050 µg/mL
- Ratio [4]: 0.9
- MIC [2]: > 2050 µg/mL
- Activity [5]: inactive
- Activity [6]: inactive
- MIC [3]: > 2050 µg/mL

SMILES: CO/N=C(\C(=O)N[C@@H]1C(=O)N2C(C(=O)O)=C(CSc3nc(=O)c(O)nn3C)CS[C@H]12)c1csc(N)n1 [CEFTRIAXONE]
- MIC [1]: 128 µg/mL (≈ 231 µM)
- Ratio [4]: 5.5
- MIC [2]: 128 µg/mL (≈ 231 µM)
- Activity [5]: inactive
- Activity [6]: inactive
- MIC [3]: 256 µg/mL (≈ 462 µM)

SMILES: C[C@H]1[C@H](NC(=O)/C(=N\OC(C)(C)C(=O)O)c2csc(N)n2)C(=O)N1S(=O)(=O)O [AZTREONAM]
- MIC [1]: > 2050 µg/mL
- MIC [3]: > 2050 µg/mL
- Ratio [13]: 7.9
- Activity [14]: Active

SMILES: CO/N=C(\C(=O)N[C@@H]1C(=O)N2C(C(=O)[O-])=C(C[N+]3(C)CCCC3)CS[C@H]12)c1csc(N)n1 [CEFEPIME]
- MIC [1]: 64 µg/mL (≈ 133 µM)
- MIC [2]: 4 µg/mL (≈ 8.32 µM)
- MIC [3]: 64 µg/mL (≈ 133 µM)

SMILES: CO/N=C(\C(=O)N[C@@H]1C(=O)N2C(C(=O)O)=C(COC(C)=O)CS[C@H]12)c1csc(N)n1 [CEFOTAXIME]
- MIC [1]: 128 µg/mL (≈ 281 µM)
- Ratio [4]: 3.2
- MIC [2]: 128 µg/mL (≈ 281 µM)
- Activity [5]: inactive
- Activity [6]: inactive
- MIC [3]: 256 µg/mL (≈ 562 µM)

SMILES: CC1(C)S[C@@H]2[C@H](NC(=O)C(C(=O)O)c3ccccc3)C(=O)N2[C@H]1C(=O)O (some centres undefined) [CARBENICILLIN]
- MIC [1]: 1020 µg/mL (≈ 2710 µM)
- Ratio [4]: 3.4
- MIC [2]: 64 µg/mL (≈ 169 µM)
- Activity [5]: inactive
- Activity [6]: inactive
- MIC [3]: 1020 µg/mL (≈ 2710 µM)

SMILES: CCN1CCN(C(=O)N[C@@H](C(=O)N[C@@H]2C(=O)N3[C@@H]2SC(C)(C)[C@@H]3C(=O)O)c2ccccc2)C(=O)C1=O [PIPERACILLIN]
- MIC [1]: 256 µg/mL (≈ 495 µM)
- Ratio [4]: 1.7
- MIC [2]: 512 µg/mL (≈ 989 µM)
- Activity [5]: inactive
- Activity [6]: inactive
- MIC [3]: 1020 µg/mL (≈ 1980 µM)
